In ChEMBL document CHEMBL2057177, “Analogues of fenarimol are potent inhibitors of Trypanosoma cruzi and are efficacious in a murine model of Chagas disease” (J Med Chem, 2012):
In brackets after ≈: the same amount, converted by molar mass. One block for each molecule: values may come before it. Activity calls are given as the source filed them. The rule behind the calls is not given here.

Key:
[1] = Blood Clearance in Sprague-Dawley rat at 4.8 mg/kg, iv; type: ADME, organism-based; set-up: dose 4.8 mg/kg, route intravenous; conditions: whole blood
Summary of the method: (§1)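 Overnight-fasted male Sprague–Dawley rats (272–320 g), n = 2 per route. IV dose given as a 10 min jugular infusion in aqueous solution; oral dose by gavage as aqueous suspension. Arterial blood taken via carotid cannula up to 24 h. Plasma measured by LC-MS after acetonitrile precipitation. Noncompartmental analysis. Blood clearance = plasma clearance divided by in vitro blood/plasma ratio. Bioavailability from mean dose-normalised AUC0–inf, oral versus IV.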

[2] = Apparent volume of distribution at steady state in Sprague-Dawley rat at 4.8 mg/kg, iv; type: ADME, organism-based; set-up: dose 4.8 mg/kg, route intravenous; conditions: in vivo, read-out: Vdss(app); summary of the method: as §1
[3] = biological target: CYP3A4/5 (Homo sapiens, UniProt P08684+P20815); test: Inhibition of CYP3A4/5 in human liver microsomes; type: ADME, Microsome
[4] = tested on: Trypanosoma cruzi; test: Antitrypanosomal activity against trypomastigotes of Trypanosoma cruzi Tulahuen expressing the beta- galactosidase gene infected rat L6 cells after 96 hrs; type: functional, organism-based; conditions: L6, 96 h
Summary of the method: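 Tulahuén trypomastigotes expressing β-galactosidase, maintained by serial passage in L6 cells. L6 cells seeded and left 24 h at 37 °C, 5% CO2, then infected at MOI 3 for 48 h. Compound exposure 96 h, benznidazole control. CPRG with 0.3% Nonidet P-40 added, absorbance at 530 nm after 4−6 h. IC50 taken from % inhibition curve; mean of at least two assays.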

[5] = Oral bioavailability in Sprague-Dawley rat at 15.7 mg/kg; type: ADME, organism-based; conditions: in vivo; summary of the method: as §1
[6] = Kinetic solubility of the compound at pH 6.5 by nephelometric analysis; type: physicochemical; conditions: buffer, read-out: Kinetic_solubility
[7] = Elimination half life in Sprague-Dawley rat at 4.8 mg/kg, iv; type: ADME, organism-based; set-up: dose 4.8 mg/kg, route intravenous; conditions: in vivo, read-out: beta t1/2 (converted); summary of the method: as §1
[8] = Plasma concentration in Swiss mouse at 100 mg/kg, po after 8 hrs; type: ADME, organism-based; set-up: dose 100 mg/kg, route oral
Summary of the method: (§2)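 Nonfasted male Swiss Outbred mice weighing 23.8−39.9 g, with food and water freely available, dosed by oral gavage as an aqueous solution or suspension. Plasma proteins precipitated with acetonitrile and compound quantified by LC-MS against standards made in blank mouse plasma. Lower limit of quantitation 0.001−0.015 μM.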

[9] = Oral bioavailability in Sprague-Dawley rat at 15.2 mg/kg; type: ADME, organism-based; conditions: in vivo; summary of the method: as §1
[10] = Plasma concentration in Swiss mouse at 10 mg/kg, po after 8 hrs; type: ADME, organism-based; set-up: dose 10 mg/kg, route oral
Summary of the method: (§3)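 Nonfasted male Swiss outbred mice (23.8–39.9 g), fed throughout. Dosed by oral gavage as solution or suspension in aqueous vehicle. Plasma assayed by LC-MS against blank-plasma standards after acetonitrile precipitation; LLOQ 0.001–0.015 μM.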

[11] = Plasma concentration in Swiss mouse at 20 mg/kg, po after 8 hrs; type: ADME, organism-based; set-up: dose 20 mg/kg, route oral; summary of the method: as §3
[12] = tested on: Trypanosoma cruzi; test: Antitrypanosomal activity against trypomastigotes of Trypanosoma cruzi Tulahuen infected in Swiss mouse model of chagas disease assessed as decrease in parasite level in blood at 20 mg/kg, po administered 8 days after post infection qd for 5 days; set-up: scale not given: the % may be the effect or the level left
[13] = Plasma concentration in Swiss mouse at 100 mg/kg, po after 1 hr; type: ADME, organism-based; set-up: dose 100 mg/kg, route oral; summary of the method: as §2
[14] = tested on: L6; test: Cytotoxicity against rat L6 cells after 72 hrs by Alamar Blue assay; type: cell-based; conditions: L6, 72 h
Summary of the method: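 L6 rat skeletal myoblasts in RPMI 1640 with 10% FBS. Exposed to compound for 72 h, seven-point serial dilutions in triplicate. Alamar Blue read at 570 and 630 nm. IC50 is the mean of at least two assays; podophyllotoxin used as control.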

[15] = tested on: Trypanosoma cruzi; test: Antitrypanosomal activity against trypomastigotes of Trypanosoma cruzi Tulahuen infected in Swiss mouse model of chagas disease assessed as increase of host survival at 50 mg/kg, po administered 8 days after post infection qd for 5 days; type: functional, organism-based; set-up: dose 50 mg/kg
[16] = Therapeutic index, ratio of IC50 for rat L6 cells to IC50 for trypomastigotes of Trypanosoma cruzi Tulahuen; type: cell-based; conditions: read-out: Ratio IC50
[17] = tested on: Trypanosoma cruzi; test: Antitrypanosomal activity against trypomastigotes of Trypanosoma cruzi Tulahuen infected in Swiss mouse model of chagas disease assessed as increase of host survival at 20 mg/kg, po administered 8 days after post infection qd for 5 days; type: functional, organism-based; set-up: dose 20 mg/kg
[18] = Plasma concentration in Swiss mouse at 10 mg/kg, po after 1 hr; type: ADME, organism-based; set-up: dose 10 mg/kg, route oral; summary of the method: as §3
[19] = Blood Clearance in Sprague-Dawley rat at 4.2 mg/kg, iv; type: ADME, organism-based; set-up: dose 4.2 mg/kg, route intravenous; conditions: whole blood; summary of the method: as §1
[20] = tested on: Trypanosoma cruzi; test: Antitrypanosomal activity against trypomastigotes of Trypanosoma cruzi Tulahuen infected in Swiss mouse model of chagas disease assessed as decrease in parasite level in blood at 50 mg/kg, po administered 8 days after post infection qd for 5 days; type: functional; set-up: scale not given: the % may be the effect or the level left
Summary of the method: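 Female outbred Swiss mice, about 8 weeks old, infected ip with Tulahuén parasites; five mice per group. Daily dosing starts day 8 post-infection. Oral doses given by gavage in HPMC vehicle (0.5% HPMC, 0.4% Tween 80, 0.5% benzyl alcohol); ip doses in PBS with 0.4% Tween 80 and 10% PEG400. Tail-prick blood taken days 8, 9, 12, 14, 16, 19 and 27 post-infection, red cells lysed, and live trypomastigotes counted by hemocytometer. % efficacy = (vehicle mean − treated mean)/vehicle mean × 100. Survival recorded as surviving/infected-and-treated.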

[21] = Elimination half life in Sprague-Dawley rat at 4.2 mg/kg, iv; type: ADME, organism-based; set-up: dose 4.2 mg/kg, route intravenous; conditions: in vivo, read-out: beta t1/2 (converted); summary of the method: as §1
[22] = Plasma concentration in Swiss mouse at 50 mg/kg, po after 8 hrs; type: ADME, organism-based; set-up: dose 50 mg/kg, route oral; summary of the method: as §3
[23] = tested on: Trypanosoma cruzi; test: Antitrypanosomal activity against trypomastigotes of Trypanosoma cruzi Tulahuen infected in Swiss mouse model of chagas disease assessed as decrease in parasite level in blood at 100 mg/kg, po administered 8 days after post infection qd for 5 days; type: functional; set-up: scale not given: the % may be the effect or the level left
[24] = Plasma concentration in Swiss mouse at 50 mg/kg, po after 24 hrs; type: ADME, organism-based; set-up: dose 50 mg/kg, route oral; summary of the method: as §3
[25] = Plasma concentration in Swiss mouse at 50 mg/kg, po after 1 hr; type: ADME, organism-based; set-up: dose 50 mg/kg, route oral; summary of the method: as §3
[26] = Plasma concentration in Swiss mouse at 20 mg/kg, po after 1 hr; type: ADME, organism-based; set-up: dose 20 mg/kg, route oral; summary of the method: as §3
[27] = Apparent volume of distribution at steady state in Sprague-Dawley rat at 4.2 mg/kg, iv; type: ADME, organism-based; set-up: dose 4.2 mg/kg, route intravenous; conditions: in vivo, read-out: Vdss(app); summary of the method: as §1

clearance [1]: 73.9 mL/min/kg | Vd [2]: 9.1 L/kg | IC50 [3]: 4400 nM | IC50 [4]: 8 nM | bioavailability [5]: 7.4% | solubility kinetic [6]: 12.5 µg/mL (≈ 33.4 µM) | half-life [7]: 11.3 h
Structure (SMILES): CC(C)Oc1ncc(C(O)(c2cccnc2)c2ccc(Cl)cc2F)cn1 (racemic)

concentration at 8 h [8]: 6.5 µM | bioavailability [9]: 95% | concentration at 8 h [10]: 0.4 µM | concentration at 8 h [11]: 1.9 µM | concentration at 1 h [13]: 19.5 µM | IC50 [3]: 2600 nM | concentration at 1 h [18]: 6.8 µM | clearance [19]: 18.9 mL/min/kg | half-life [21]: 6.1 h | concentration at 8 h [22]: 15.9 µM | IC50 [4]: 30 nM | concentration at 24 h [24]: 0.06 µM | concentration at 1 h [25]: 13.7 µM | solubility kinetic [6]: 50 µg/mL (≈ 148 µM) | concentration at 1 h [26]: 10.3 µM | Vd [27]: 3.6 L/kg
Structure (SMILES): NC(=O)c1cccc(C(O)(c2ccc(Cl)cc2)c2cccnc2)c1 (racemic)
Activity [12]: 0% | IC50 [14]: > 100000 nM | Activity [15]: Active | selectivity ratio [16]: > 500 | Activity [17]: Active | Activity [20]: 65% | Activity [23]: >95%
